Bioassay records: PubChem, Johns Hopkins Ion Channel Center
Rows were chosen to be rich in hits. Some 3.5% of all compounds tested hit in one or more screens of this group.
MrgX1 ag = human MrgX1 receptor agonism, primary screen. AID 588627. MrgX1-HEK293 cells, Fluo-4 calcium fluorescence, agonist mode; active compounds read high. actives 0.44% (n = 310,000). B-score at 10 µM;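 active means calcium response B-score plate-corrected fluorescence ratio at least 3 library SD, with starting fluorescence B-score inside 5 SD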
Target sequence (Q96LB2 whole entry, looked up): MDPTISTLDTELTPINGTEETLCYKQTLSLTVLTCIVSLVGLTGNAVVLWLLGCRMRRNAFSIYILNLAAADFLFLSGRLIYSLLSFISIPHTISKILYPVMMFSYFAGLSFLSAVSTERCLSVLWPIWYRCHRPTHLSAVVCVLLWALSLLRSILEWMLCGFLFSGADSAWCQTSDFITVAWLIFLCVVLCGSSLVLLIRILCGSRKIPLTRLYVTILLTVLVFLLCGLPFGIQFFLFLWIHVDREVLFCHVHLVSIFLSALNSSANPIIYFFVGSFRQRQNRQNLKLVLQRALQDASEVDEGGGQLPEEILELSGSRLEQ
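Material: HEK293 cells stably expressing human MrgX1 receptor | Quantity: 15,000 cells per well | Times: Cells plated overnight, dye loaded 0.5 h 37 °C, 0.5 h room temperature | Measured by: Kinetic Fluo-4 NW fluorescence of intracellular calcium | Control set: Positive and negative controls per plate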
RGS4 block = human RGS4 inhibition | P49798 | actives 0.45% (n = 310,000) | B-score at 10 µM | HEK293 M3R/RGS4 inducible, Fluo-4 calcium flux; active compounds read high; triggered by carbachol at its EC20;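 active means B-score, a plate-corrected calcium signal, over three deviations above library mean, with baseline fluorescence within five deviations of library mean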;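 further: RGS4 expression induced by doxycycline in cells with stable M3 receptor; B-score is computed from the integrated fluorescence ratio over baseline after carbachol; higher B-score means a larger calcium signal and so more RGS4 inhibition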
Target sequence (P49798 whole entry, looked up): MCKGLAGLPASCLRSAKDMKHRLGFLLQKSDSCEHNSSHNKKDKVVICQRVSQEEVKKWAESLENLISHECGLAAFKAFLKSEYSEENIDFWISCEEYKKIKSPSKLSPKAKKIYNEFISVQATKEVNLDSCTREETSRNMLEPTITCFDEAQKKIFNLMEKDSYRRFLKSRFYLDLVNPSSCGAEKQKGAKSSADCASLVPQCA
MrgX1 antagonist = blocks BAM8-22 activation of human MrgX1 receptor; Q96LB2; MRGX1-HEK293 calcium flux, Fluo-4, BAM8-22 antagonism; active compounds read low; B-score at 10 µM; actives 1.3% (n = 310,000); AID 588676;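 active means calcium-response B-score plate-corrected more than 3 library SD below zero, starting fluorescence within 5 deviations, no agonist response on first addition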;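 further: peak minus trough fluorescence over baseline after final BAM8-22 challenge near maximal dose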
MrgX1 PAM = human MrgX1 positive allosteric modulation, primary screen; AID 588675; MrgX1-HEK293, Fluo-4 calcium flux, FDSS; active compounds read high; Q96LB2; B-score at 10 µM; actives 0.63% (n = 310,000);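 active means plate-corrected calcium response at least 3 library SD above typical, normal starting fluorescence, not activating the receptor alone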;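 further: compound read alongside a low EC10 to EC30 dose of BAM8-22 agonist; peak minus trough fluorescence over baseline measured at the second addition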
RGS4 pot = potentiators or activators of RGS4; B-score at 10 µM; actives 0.92% (n = 310,000); HEK293 M3R/inducible RGS4, carbachol calcium flux Fluo4; active compounds read low;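 active means B-score of the integrated calcium signal more than 4 SD below the library mean, with starting fluorescence not abnormally high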;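 further: negative B-score means reduced calcium response which marks RGS4 activation or potentiation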
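test system = M3R-expressing HEK293 line, RGS4 induced by doxycycline | probe or stimulus = carbachol at ECmax as muscarinic agonist stimulus | timing = dye loading 30 min 37 °C, buffer rest 30 min RT | signal = calcium dye Fluo4 fluorescence | evaluation = B score from integrated fluorescence ratio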
MrgX1 ant reconf = confirmation of human MrgX1 receptor antagonists; shares compounds with MrgX1 antagonist; MrgX1-HEK293, BAM8-22 calcium flux, Fluo-4; active compounds read low; remaining BAM8-22 calcium response % of control (active compounds read low), % at 10 µM; actives 19% (n = 2,300);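 active means remaining agonist calcium response no higher than 100% minus 3 SD of agonist-only control wells, with starting fluorescence near control levels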;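 further: agonist BAM8-22 given at a near maximal EC90 to ECmax level; peak minus minimum fluorescence divided by baseline after agonist addition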
HEK293 Ca flux = counter-screen for MrgX1 antagonists: effect in parental HEK293 cells | shares compounds with MrgX1 antagonist | Fluo-4 calcium fluorescence, FDSS | fluorescence ratio F(max-min)/F0 at 10 µM | actives 2% (n = 4,000) | AID 624111;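 active means duplicate-averaged calcium fluorescence ratio at least three times the standard deviation of buffer wells, a nonspecific response in parental cells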
HEK293 Ca counter = MrgX1 allosteric activator counter-screen hit in parental HEK293 cells; parental HEK293 calcium flux, Fluo-4 fluorescence ratio; active compounds read high; shares compounds with MrgX1 antagonist; fluorescence ratio F(max-min)/F0 at 10 µM; actives 0.4% (n = 4,000);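 active means calcium fluorescence ratio, averaged over duplicates, at least 3 SD of the buffer-well ratio, meaning a nonspecific response in receptor-free cells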;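 further: untransfected parental HEK293 lacking MrgX1 used as counterscreen for MrgX1 allosteric activators; fluorescence change taken during the second addition on a kinetic imager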
HEK293 Ca cntr2 = MrgX1 activator counter-screen hit in parental HEK293 cells; shares compounds with MrgX1 antagonist; Fluo-4 calcium fluorescence (FDSS); active compounds read high; fluorescence ratio F(max-min)/F0 at 10 µM; actives 8.7% (n = 4,000);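 active means calcium fluorescence ratio at least three times the spread of buffer wells, meaning a non-specific response in parental cells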
* hit, by the source's call; i = inactive; . = no result given.

SMILES	MrgX1 ag	RGS4 block	MrgX1 antagonist	MrgX1 PAM	RGS4 pot	MrgX1 ant reconf	HEK293 Ca flux	HEK293 Ca counter	HEK293 Ca cntr2
Cc1ccc(C(=O)NC2CCCCC2)cc1	i	i	i	i	i	.	.	.	.
COc1ccccc1CNS(=O)(=O)CCNC(=O)c1ccccc1	i	i	i	i	i	.	.	.	.
Cc1ccc(-n2sc3ccccc3c2=O)cc1S(=O)(=O)N1CCCCC1	i	i	i	i	i	.	.	.	.
CCCSc1nnc(NC(=O)Nc2ccc(F)cc2)s1	i	i	-5.6*	i	i	71%*	i	i	i
Cc1ccccc1CNS(=O)(=O)c1ccc2c(c1)OCCO2	i	i	-4.7*	i	i	i	i	i	i
CCOC(=O)c1cc2c(=O)n3ccccc3nc2n(Cc2ccco2)c1=NC(=O)c1cccnc1	i	i	-15*	i	i	i	i	i	i
CCCCN1C(=O)NC(NC(=O)c2ccco2)(C(F)(F)F)C1=O (stereo not given)	i	i	i	i	i	.	.	.	.
CC(=O)c1sc2nc(-c3cccs3)cc(C(F)(F)F)c2c1N	i	i	-10*	i	i	i	i	i	i
CC1(C)CC(=O)C(C(C2=C(O)CC(C)(C)CC2=O)c2ccc([N+](=O)[O-])cc2)C(=O)C1 (stereo not given)	i	i	i	i	i	.	.	.	.
COc1ccc(CNC(=O)C2CCCN2S(=O)(=O)c2ccc(Cl)cc2)cc1 (stereo not given)	i	i	-5.5*	i	i	84%*	i	i	i
CCN1C(=O)[C@H]2[C@@H](c3ccc(C)cc3)N3C(=O)N(c4cccc(Cl)c4)C(=O)[C@@]3(Cc3ccccc3)[C@H]2C1=O	i	i	-5.2*	i	i	i	i	i	i
CCNc1nc(NCC)n2c(SCC(=O)Nc3ccccc3Cl)nnc2n1	i	i	-8.6*	i	i	i	i	i	i
Cc1ccc(S(=O)(=O)NCCC(=O)N2CCCCCCC2)cc1C	i	i	-4.7*	i	i	i	i	i	i
Cc1c(C(=O)N2CCCCC2)c(S(=O)(=O)NCCc2ccc(S(N)(=O)=O)cc2)c(C)n1C	i	i	i	i	i	.	.	.	.
O=C(CSC1=NCCS1)N1CCN(c2ccc(Cl)cc2)CC1	i	i	-6.3*	i	i	i	i	i	i
Brc1ccc(-c2nc3ncccn3c2NC2CCCCC2)o1	i	i	-5.3*	i	i	i	i	i	i
COC(=O)Cc1c(C)c2ccc(OCC(=O)N(C)C3CCS(=O)(=O)C3)cc2oc1=O (stereo not given)	i	i	i	i	i	.	.	.	.
Cc1ccc(OCc2n[nH]c(=S)n2-c2ccc(Cl)cc2)cc1	i	i	i	i	i	.	.	.	.
CCN(CC(=O)Nc1cc(C)nn1-c1nc(C)cc(C)n1)Cc1ccccc1	i	i	i	i	i	.	.	.	.
COc1ccc(NC(=O)c2cccnc2N2CCCC2)cc1	i	i	-8.6*	i	i	i	i	i	47*
COc1ccc(S(=O)(=O)N2CCOCC2)cc1NC(=O)CCc1nc2ccccc2c(=O)[nH]1	i	i	i	i	i	.	.	.	.
O=C(Nc1ccc(F)cc1)Nc1ccc2c(c1)OCO2	i	i	-4.8*	i	i	i	i	i	i
O=C(Nc1cccc(C(=O)N2CCCCCC2)c1)c1ccco1	i	i	-4.7*	i	i	i	i	i	i
COC(=O)C1CCN(S(C)(=O)=O)CC1	i	i	-4.6*	i	i	i	i	i	i
O=C1CCc2cc(NS(=O)(=O)c3ccc([N+](=O)[O-])cc3)cc3c2N1CCC3	i	i	i	i	i	.	.	.	.
SMILES	MrgX1 ag	RGS4 block	MrgX1 antagonist	MrgX1 PAM	RGS4 pot	MrgX1 ant reconf	HEK293 Ca flux	HEK293 Ca counter	HEK293 Ca cntr2
COC(=O)c1ccc(C23CC4(C2)[C@H](CN(CC2CCCCC2)[C@@H]4c2ccccc2)C3c2ccccc2)cc1 (stereo not given in full)	i	i	i	i	i	.	.	.	.
COc1ccc2cc(CCNC(=O)c3ccc(Br)o3)c(=O)[nH]c2c1	i	i	-5.3*	i	i	i	i	i	i
CN(C)CCNC(=O)c1sc2nc(-c3ccccc3)cc(C(F)(F)F)c2c1N	i	i	-7.7*	i	i	i	i	i	i
COc1cc(CN(C)C(C)C(=O)Nc2ccc([N+](=O)[O-])cc2Cl)ccc1OC(F)F (stereo not given)	i	i	-21*	i	i	i	i	i	i
CCC(C)NC(=O)C1CCN(S(=O)(=O)c2cc([N+](=O)[O-])ccc2Cl)CC1 (stereo not given)	i	i	i	i	i	.	.	.	.
N#CC1(NC(=O)CN2CCN(S(=O)(=O)c3ccccc3F)CC2)CCCC1	i	i	-4.9*	i	i	i	i	i	i
CCOc1ccccc1NC(=O)c1cc(Cl)ccc1NC(=O)c1ccco1	i	i	-5.2*	i	i	i	i	i	i
CC1CCC(NC(=O)COC(=O)C2CC3CCCC(C2)C3=O)CC1 (stereo not given)	i	i	-7.9*	i	i	i	i	i	i
CC(C(=O)NCc1ccccc1)n1cc([N+](=O)[O-])cn1 (stereo not given)	i	i	i	i	i	.	.	.	.
CNCc1ccccc1OCC(=O)Nc1ccccc1	i	i	-4.6*	i	i	i	i	i	i
CC1CN(C(=S)Nc2ccc(SC(F)F)cc2)CC(C)O1 (stereo not given)	i	i	i	i	i	.	.	.	.
COc1ccc(CCNC(=O)C2CCCN2C(=O)Nc2ccc(F)cc2)cc1OC (stereo not given)	i	i	i	i	i	.	.	.	.
O=C(CNC1CCCCC1)Nc1cccc(C(F)(F)F)c1	i	i	i	i	i	.	.	.	.
Cc1ccccc1NC(=O)C1C2/C=C\CCCCC21 (stereo not given)	i	i	-4.5*	i	i	i	i	i	i
CC(C)c1c(C(=O)N/N=C/c2ccc(C(F)(F)F)cc2)nnn1-c1nonc1N	i	i	i	i	i	.	.	.	.
